Measured values reported in ChEMBL document CHEMBL4699629, “N-Hydroxyformamide LpxC inhibitors, their in vivo efficacy in a mouse Escherichia coli infection model, and their safety in a rat hemodynamic assay” (Bioorg Med Chem, 2020).
pIC50: −log10 of the molar value. In brackets after ≈: the same amount, converted by molar mass.

Assays:
[1] = target: T1, UDP-3-O-acyl-N-acetylglucosamine deacetylase (Pseudomonas aeruginosa (strain ATCC 15692 / PAO1 / 1C / PRS 101 / LMG12228), UniProt P47205); assay: Displacement of fluorescent ligand from Pseudomonas aeruginosa LpxC measured after 30 mins by fluorescence anisotrophy assay
T1 sequence (P47205 whole entry): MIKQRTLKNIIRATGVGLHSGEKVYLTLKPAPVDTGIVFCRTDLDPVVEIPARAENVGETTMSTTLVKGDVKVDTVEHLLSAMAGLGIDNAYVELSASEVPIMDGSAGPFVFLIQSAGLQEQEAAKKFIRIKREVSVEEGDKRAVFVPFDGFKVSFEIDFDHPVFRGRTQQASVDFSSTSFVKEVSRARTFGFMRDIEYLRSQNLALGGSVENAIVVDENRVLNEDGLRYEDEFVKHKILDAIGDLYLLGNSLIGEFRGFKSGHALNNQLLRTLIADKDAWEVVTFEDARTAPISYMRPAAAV

[2] = Displacement of fluorescent ligand from Escherichia coli LpxC measured after 30 mins by fluorescence anisotrophy assay
In short: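 Well mixes of 2 nM ligand C ± 12.5 nM E. coli LpxC; inhibitor two-fold dilutions 10 µM to […]; 30 min ambient, anisotropy 540/590 nm; % inhibition vs no-enzyme min; Hill fit for IC50; artifact correction at high concentrations.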

[3] = test system: Escherichia coli; assay: Antibacterial activity against Escherichia coli ATCC 25922 assessed as bacterial growth inhibition by CLSI based broth microdilution method; assay type: functional
In short: (§1)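 CLSI broth microdilution determination of MIC.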

[4] = test system: Pseudomonas aeruginosa; assay: Antibacterial activity against Pseudomonas aeruginosa PAO1 assessed as bacterial growth inhibition by CLSI based broth microdilution method; assay type: functional; in short: as §1
[5] = test system: Klebsiella pneumoniae; assay: Antibacterial activity against Klebsiella pneumoniae ATCC 700603 assessed as bacterial growth inhibition by CLSI based broth microdilution method; assay type: functional; in short: as §1
[6] = Solubility of the compound in 2.5% dextrose in sodium acetate buffer at pH 5; assay type: physicochemical
[7] = Cmax in mouse at 200 mg/kg, sc; assay type: ADME, organism-based; design: route subcutaneous, dose 200 mg/kg; details: in vivo
[8] = AUC in mouse at 200 mg/kg, sc; assay type: ADME, organism-based; design: dose 200 mg/kg; details: in vivo
[9] = Observed clearance in mouse at 200 mg/kg, sc; assay type: ADME, organism-based; details: in vivo
[10] = Volume of distribution in mouse at 200 mg/kg, sc; assay type: ADME, organism-based; details: in vivo
[11] = Ratio of fAUC in mouse at 200 mg/kg, sc to MIC for antibacterial activity against Escherichia coli ARC6599 infected in cyclophosphamide-induced CD-1 mouse model of neutropenic thigh infection; assay type: ADME, organism-based; details: in vivo
[12] = Protein binding in mouse plasma assessed as unbound fraction after 7 hrs by LC-MS/MS-based rapid equilibrium dialysis method; assay type: ADME, cell-free
In short: (§2)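 Rapid equilibrium dialysis: plasma spiked to 5 µM final, dialysed against PBS at 37 °C for 7 h with 400 rpm shaking; both chambers protein-precipitated with acetonitrile/0.1% formic acid containing carbutamide internal standard, quantified by LC-MS/MS. fu = buffer/sample peak area ratio; recovery accepted between 70 and 130%.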

[13] = Protein binding in rat plasma assessed as unbound fraction after 7 hrs by LC-MS/MS-based rapid equilibrium dialysis method; assay type: ADME, cell-free; in short: as §2
[14] = test system: Escherichia coli; assay: Antibacterial activity against Escherichia coli ARC6599 infected in cyclophosphamide-induced CD-1 mouse model of neutropenic thigh infection assessed as log10 reduction in CFU at 200 mg/kg, sc qd administered 2 hrs post-infection and measured after 24 hrs; assay type: functional
In short: (§3)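 Female CD-1 mice made neutropenic with cyclophosphamide IP, 150 mg/kg day -4 and 100 mg/kg day -1. Saline suspension from overnight plate, OD625 0.13, diluted; 100 µL i.m. into both rear thighs (actual 7.6×10^5 CFU/thigh). Dosing began 2 h post-infection, s.c. at 20 mL/kg in 5% DMSO plus 2.5% dextrose/20 mM acetate ([…]); 3 mice/group. Thighs harvested 26 h post-infection, homogenized in 2 mL saline, plated; mean and SD of log CFU.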

[15] = test system: Escherichia coli; assay: Antibacterial activity against Escherichia coli ARC6599 infected in cyclophosphamide-induced CD-1 mouse model of neutropenic thigh infection assessed as log10 reduction in CFU at 200 mg/kg, sc bid administered 2 hrs post-infection and measured after 24 hrs; assay type: functional; in short: as §3
[16] = target: Acetylcholinesterase (Homo sapiens, UniProt P22303); assay: Inhibition of human AchE expressed in HEK293 cells using acetylthiocholine as substrate by Ellman's method
In short: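 Purified recombinant enzyme in 0.1 M sodium phosphate pH 7.4 with 0.01% Triton X-100. Two-fold inhibitor dilutions from 300 µM to 0.29 µM plus zero, each held at 3% DMSO. Acetylthiocholine and Ellman's reagent added as a solution of 1.2 mM each; reaction started with 0.006 U/mL enzyme solution. A412 read every minute for 1 h, with a no-enzyme blank subtracted. Initial slopes give % inhibition; IC50 from a Hill-equation fit.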

[17] = test system: Escherichia coli; assay: Antibacterial activity against Escherichia coli ARC6599 infected in sc dosed cyclophosphamide-induced CD-1 mouse model of neutropenic thigh infection assessed as reduction in CFU administered 2 hrs post-infection and measured after 24 hrs; assay type: functional, organism-based; in short: as §3
[18] = Clearance in Sprague-Dawley rat at 90 mg/kg, iv administered as single bolus dose by HPLC analysis; assay type: ADME, organism-based; details: in vivo
In short: (§4)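 Fasted male Sprague-Dawley rats given one IV tail-vein slow-push bolus of compound formulated at 90 mg/mL in 2.5% dextrose/20 mM acetate pH 5, 1 mL/kg; saphenous blood at selected times into K2EDTA for plasma.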

[19] = Volume of distribution at steady state in Sprague-Dawley rat at 90 mg/kg, iv administered as single bolus dose by HPLC analysis; assay type: ADME, organism-based; details: in vivo, read-out: Vdss; in short: as §4
[20] = Chemical stability of the compound; assay type: physicochemical

Sequence of Acetylcholinesterase (P22303 whole entry): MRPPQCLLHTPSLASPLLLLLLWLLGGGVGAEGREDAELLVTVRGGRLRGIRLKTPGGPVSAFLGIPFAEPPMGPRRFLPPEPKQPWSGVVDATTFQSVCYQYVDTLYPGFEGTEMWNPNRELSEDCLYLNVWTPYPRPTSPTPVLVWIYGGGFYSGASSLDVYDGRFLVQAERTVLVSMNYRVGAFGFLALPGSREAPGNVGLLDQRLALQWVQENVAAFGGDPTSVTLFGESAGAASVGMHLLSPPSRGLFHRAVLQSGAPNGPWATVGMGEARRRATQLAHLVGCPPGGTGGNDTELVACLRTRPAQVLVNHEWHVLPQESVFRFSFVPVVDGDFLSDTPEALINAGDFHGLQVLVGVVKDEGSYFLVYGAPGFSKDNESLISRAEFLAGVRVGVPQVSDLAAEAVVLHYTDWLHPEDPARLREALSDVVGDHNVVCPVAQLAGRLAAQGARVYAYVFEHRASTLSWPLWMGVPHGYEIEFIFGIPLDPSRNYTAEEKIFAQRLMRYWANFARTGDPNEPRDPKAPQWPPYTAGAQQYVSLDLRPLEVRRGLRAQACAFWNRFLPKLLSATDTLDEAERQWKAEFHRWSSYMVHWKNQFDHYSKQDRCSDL

| Compound | pIC50 [1] | pIC50 [2] | MIC [3] [µg/mL] | other results |
| --- | --- | --- | --- | --- |
| O=CN(O)CCCc1ccc(C#Cc2ccc(CN3CCOCC3)cc2)cc1 | 7.20 | 7.68 | 32 (≈ 84.6 µM) | – |
| O=CN(O)CCN1C(=O)Cc2cc(C#Cc3ccc(CN4CCOCC4)cc3)ccc21 | 6.77 | 7.60 | 4 (≈ 9.54 µM) | – |
| O=C(CNC(=O)c1ccc(C#Cc2ccc(CN3CCOCC3)cc2)cc1)NO | 7.20 | 7.68 | 16 (≈ 40.7 µM) | MIC [4]: 64 µg/mL (≈ 163 µM); MIC [5]: > 64 µg/mL |
| CS[C@@H](Cn1nnc2cc(C#Cc3ccc(CN4CC5(C4)C[S+]([O-])C5)cc3)ccc21)N(O)C=O.O=C(O)C(F)(F)F | – | – | – | solubility [6]: > 200 mg/mL |
| CC[C@@H]([C@@H](CC(C)O)c1n[nH]c2cc(C#Cc3ccc(CN4CCOCC4)cc3)ccc12)N(O)C=O (mixture of isomers) | 8.60 | > 8.00 | 1 | MIC [4]: 16 µg/mL; MIC [5]: 32 µg/mL |
| O=CN(O)CCn1ccc2nc(C#Cc3ccc(CN4CCOCC4)cc3)ccc21 | 6.00 | 6.77 | 32 (≈ 79.1 µM) | – |
| O=CN(O)CCn1ccc2cc(C#Cc3ccc(CN4CCOCC4)cc3)ccc21 | 7.35 | 8.00 | 2 (≈ 4.96 µM) | – |
| CS[C@@H](Cn1nnc2cc(C#Cc3ccc(CN4CCOCC4)cc3)ccc21)N(O)C=O | > 9.00 | > 8.00 | 0.13 (≈ 0.288 µM) | MIC [4]: 4 µg/mL (≈ 8.86 µM); MIC [5]: 4 µg/mL (≈ 8.86 µM); Cmax [7]: 21500 ng/mL; AUC [8]: 34800 ng·h/mL; CL [9]: 80 mL/min/kg; Vd [10]: 10.1 L/kg; fAUC/MIC [11]: 104; fraction unbound at 7 h [12]: 0.09; fraction unbound at 7 h [13]: 0.03; Activity [14]: 2 log10CFU; Activity [15]: >3.2 log10CFU; pIC50 [16]: 5.46; Activity [17]: Dose-dependent effect; clearance [18]: 33.3 mL/min/kg; Vd [19]: 0.58 L/kg |
| C[C@@H](O)[C@H](NC(=O)c1ccc(C#Cc2ccc(CN3CCOCC3)cc2)cc1)C(=O)NO | – | > 8.00 | 0.13 (≈ 0.297 µM) | MIC [4]: 1 µg/mL (≈ 2.29 µM); MIC [5]: 2 µg/mL (≈ 4.57 µM) |
| O=CN(O)CCn1ccc2cc(C#Cc3ccc(CN4CCOCC4)cc3)ncc21 | 6.00 | 6.13 | 64 (≈ 158 µM) | – |

Now from value to compound, other results behind:

| pIC50 [1] | pIC50 [2] | MIC [3] [µg/mL] | Compound | other results |
| --- | --- | --- | --- | --- |
| 8.89 | > 8.00 | 0.25 (≈ 0.554 µM) | CSC(Cn1nnc2cc(C#Cc3ccc(CN4CCOCC4)cc3)ccc21)N(O)C=O (stereo not drawn) | – |
| 5.96 | 7.09 | 16 (≈ 39.6 µM) | O=CN(O)CCn1cnc2cc(C#Cc3ccc(CN4CCOCC4)cc3)ccc21 | – |
| 7.43 | 7.82 | 4 (≈ 9.87 µM) | O=CN(O)CCc1nnn2cc(C#Cc3ccc(CN4CCOCC4)cc3)ccc12 | – |
| 7.19 | 7.55 | 4 (≈ 9.89 µM) | O=CN(O)CCn1ncc2cc(C#Cc3ccc(CN4CCOCC4)cc3)ccc21 | – |
| 7.68 | 7.39 | 4 (≈ 8.86 µM) | CS[C@H](Cn1nnc2cc(C#Cc3ccc(CN4CCOCC4)cc3)ccc21)N(O)C=O | – |
| 8.62 | > 8.00 | 1 (≈ 2.31 µM) | CCC(Cn1nnc2cc(C#Cc3ccc(CN4CCOCC4)cc3)ccc21)N(O)C=O (stereo not drawn) | – |
| 8.00 | 7.72 | 4 (≈ 9.25 µM) | CCC(Cc1n[nH]c2cc(C#Cc3ccc(CN4CCOCC4)cc3)ccc12)N(O)C=O (stereo not drawn) | MIC [4]: > 64 µg/mL; MIC [5]: > 64 µg/mL |
| 7.21 | 7.38 | 2 (≈ 4.59 µM) | O=CN(O)C(CO)Cn1nnc2cc(C#Cc3ccc(CN4CCOCC4)cc3)ccc21 (stereo not drawn) | – |
| 8.27 | > 8.00 | 0.5 (≈ 1.07 µM) | CCSC(Cn1nnc2cc(C#Cc3ccc(CN4CCOCC4)cc3)ccc21)N(O)C=O (stereo not drawn) | – |
| 7.36 | 7.70 | 4 (≈ 9.87 µM) | O=CN(O)CCn1nnc2cc(C#Cc3ccc(CN4CCOCC4)cc3)ccc21 | – |
| 6.55 | 7.27 | 16 (≈ 39.5 µM) | O=CN(O)CCc1nnc2cc(C#Cc3ccc(CN4CCOCC4)cc3)ccn12 | – |
| 7.85 | – | 2 (≈ 4.77 µM) | CC(Cn1nnc2cc(C#Cc3ccc(CN4CCOCC4)cc3)ccc21)N(O)C=O (stereo not drawn) | – |
| 8.14 | > 8.00 | 0.25 (≈ 0.574 µM) | COC(Cn1nnc2cc(C#Cc3ccc(CN4CCOCC4)cc3)ccc21)N(O)C=O (stereo not drawn) | Stabilty [20]: Unstable |
| 7.39 | 7.66 | 2 (≈ 4.45 µM) | CCOC(Cn1nnc2cc(C#Cc3ccc(CN4CCOCC4)cc3)ccc21)N(O)C=O (stereo not drawn) | Stabilty [20]: Unstable |
